Compound activity: PubChem, Broad Institute
Shown are actives, neighbours in structure and some others; about 2% of the full set was active somewhere.
DENV2 CPE rescue: inhibitors of DENV2 cytopathic effect | AID 651640 | actives 1.7% (n = 350,000) | CPE inhibition, % at 9.99 µM | DENV2-infected cells, cytopathic effect rescue, plate reader; in the data active = CPE inhibition above about 20%, passing the limit was not always enough; inconclusive = no clear call, values can overlap the other calls; tested in BHK-21 cells;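 note: 0% = median of neutral control wells and 100% = median of positive control wells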
Casp6 inh: blocks human caspase-6 cleavage activity | inhibition, % at 12.5 µM | actives 0.53% (n = 350,000) | purified caspase-6, Z-VEID-R110 cleavage fluorescence | P55212;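 active = mean inhibition across replicates at least about 35%, with every replicate also reaching that limit, limit read from the data; inconclusive = only one of the two criteria met; inactive = neither criterion met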;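 note: 0% = median of neutral control wells and 100% = no fluorescence left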
Target sequence (P55212 24-179 limits assumed): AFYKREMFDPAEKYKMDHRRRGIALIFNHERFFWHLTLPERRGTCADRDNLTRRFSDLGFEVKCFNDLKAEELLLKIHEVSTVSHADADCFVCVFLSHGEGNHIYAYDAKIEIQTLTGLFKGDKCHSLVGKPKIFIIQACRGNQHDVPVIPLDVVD
Target sequence (P55212 194-293 limits assumed): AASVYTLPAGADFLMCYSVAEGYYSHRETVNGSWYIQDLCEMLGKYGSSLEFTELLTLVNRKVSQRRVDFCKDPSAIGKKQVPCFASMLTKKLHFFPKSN
FN deposition inh: fibronectin deposition inhibition | AH1F fibroblasts, Alexa488-fibronectin deposition fluorescence, overnight | inhibition, % at 12.6 µM | actives 0.086% (n = 350,000) | AID 743247;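 active = mean inhibition across replicates of 30% or more, regardless of how many single replicates reach that level; inconclusive = mean under 30% yet at least half of replicates reach 30%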;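 note: positive control wells lacked labelled fibronectin entirely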
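material = AH1F fibroblast monolayer depositing Alexa488-labelled fibronectin into matrix | amount = 10000 AH1F cells/well | buffer or medium = DMEM plus 2% serum, read in PBS | incubation = 1 h cell adhesion before compound, then overnight fibronectin incubation | detection = fluorescence at 485 nm excitation, 525 nm emission | evaluation = percent inhibition as loss of matrix-bound fibronectin fluorescence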
CaV13 ICDI inh: Disruptors of the CACNA1D IQ motif to Ca2+-dependent inactivation inhibitor domain association, primary screening, Förster resonance energy transfer in intact living … | HEK cells, CFP/YFP FRET ICDI-IQ, plate reader, 10 min; percent FRET-ratio fall versus neutral wells | inhibition, % at 12.3 µM | actives 0.098% (n = 340,000) | AID 743397;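 active = mean replicate inhibition of at least 30% and at least 1% of replicates passing that level; inconclusive = only one of the two criteria is met; inactive = neither criterion is met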;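 note: 0% = median of the neutral control wells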
XiGFP reactiv: X-chromosome reactivation activator. XiGFP mouse fibroblasts, % GFP-positive cells imaging, 3 d; cells co-treated with 5-aza-dC sensitizer; scaled so ellipticine positive control = 100%. activation, % at 7.58 µM. actives 0.055% (n = 360,000). AID 743238;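 active = mean normalized replicate activation at least 10% and every replicate at or above 10%; inconclusive = only one of the two criteria met; inactive = mean below 10% and not all replicates reach 10%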;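 note: 0% = median of on-plate neutral control wells and 100% = ellipticine 6 µM median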
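System: 68-5-11 XiGFP fibroblast line; Timing: 3 days compound exposure; Compound dosing: one concentration, pinned; Benchmarks: positive control ellipticine, 6 µM final; Buffer or medium: DMEM containing 5-aza-dC.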
* marks the source's active call; other numbers are inactive results; ? = inconclusive; nt = no result shown; ! = repeats disagree.

SMILES	DENV2 CPE rescue	Casp6 inh	FN deposition inh	CaV13 ICDI inh	XiGFP reactiv
C[C@H](CO)N1C[C@H](C)[C@H](CN(C)Cc2ccc(C(F)(F)F)cc2)Oc2ccc(NC(=O)Nc3ccc4c(c3)OCO4)cc2C1=O	3.2	4.4	nt	nt	0.0
Cc1noc(C)c1NC(=O)Nc1ccc2c(c1)CC(=O)N([C@H](C)CO)C[C@H](C)[C@H](CN(C)C(=O)Nc1cccc3ccccc13)O2	63.3*	-0.7	nt	nt	0.0
COc1ccc(CC(=O)Nc2ccc(C)c(S(=O)(=O)N3CCCCCC3)c2)cc1	35.4*	-3.7	0.7	-8.4	0.0
O=C(NC[C@H]1CC[C@@H]2[C@@H](CN2S(=O)(=O)c2ccccc2[N+](=O)[O-])O1)C1CCC1	-5.6	-0.4	nt	nt	nt
OC[C@H]1[C@@H](c2ccc(C#CC3(O)CCCC3)cc2)[C@H]2CN(Cc3cccnc3)CCCCN21	-3.3	-0.9	nt	nt	0.3
NC(c1csc(Nc2cc(NCc3ccco3)ncn2)n1)c1ccccc1Cl (stereo not drawn)	69.5*	2.7	-7.0	-4.4	0.0
CC(C)NC(=O)N(C)C[C@@H]1Oc2ncc(-c3ccccc3F)cc2C(=O)N([C@@H](C)CO)C[C@H]1C	22.7*	0.9	nt	nt	0.5
C[C@@H]1CCCCO[C@H](CN(C)C)[C@H](C)CN([C@H](C)CO)C(=O)c2cc(NC(=O)c3ccncc3)ccc2O1	34.3*	-4.0	nt	nt	-0.1
COc1ccc(NC(=O)c2ccc(N3C(=O)C4CC=C(Cl)CC4C3=O)cc2)cc1 (stereo not drawn)	?	7.4	2.7	-19.7	0.0
O=C(Nc1cc(F)ccc1F)N[C@@H]1CC[C@H](CCNC(=O)c2cnccn2)O[C@H]1CO	32.5*	-5.8	5.6	nt	-0.3
O=C(O)c1ccc(O)cc1O	66.9*	4.5	nt	nt	nt
C[C@H](CO)N1C[C@H](C)[C@H](CN(C)C(=O)CCCN(C)C)OCCCC[C@H](C)Oc2ccc(NC(=O)Nc3ccc(F)cc3)cc2C1=O	-8.9	3.4	nt	nt	0.1
O=C1N[C@H](Cc2ccccc2)COCc2cn(nn2)CC[C@@H]1Cc1ccc(Cl)cc1	nt	nt	-0.7	nt	0.1
O=C(Nc1ccccc1)C1CC(=O)N(Cc2ccccc2)C1 (stereo not drawn)	0.3	-0.4	6.0	-7.5	0.4
COc1ccc(S(=O)(=O)N(C)C[C@H]2Oc3ncc(C#CC4(O)CCCC4)cc3C(=O)N([C@H](C)CO)C[C@@H]2C)cc1	2.9	2.1	nt	nt	-0.3
C[C@@H]1COCc2cn(nn2)CC[C@H](Cc2ccccc2)C(=O)N1	nt	nt	-3.5	nt	0.0
Nc1nc2c(ncn2[C@@H]2O[C@H](CNCc3ccc(F)c(N4CCOCC4)c3)[C@@H](O)[C@H]2O)c(=O)[nH]1	25.9*	-3.4	3.5	-2.5	0.0
C[C@@H]1C(=O)N[C@@H](c2cccc(Cl)c2)CC=CC[C@H](C)Oc2ccccc2C(=O)N1C (mixture of isomers)	nt	nt	2.5	nt	0.2
Cc1ccn2c(NCc3ccc4c(c3)OCO4)c(-c3ccc(O)cc3)nc2c1	6.2	-1.2	nt	-6.7	nt
O=C(Nc1cccc([N+](=O)[O-])c1)N1CCCc2ccccc21	-11.4	-0.8	0.7	-6.1	0.2
Cc1ccc(S(=O)(=O)Nc2ccc3c(c2)CC(=O)N([C@H](C)CO)C[C@@H](C)[C@H](CN(C)Cc2ccc(C(=O)O)cc2)O3)cc1	nt	nt	nt	nt	-1.0
C[C@H](CO)N1C[C@H](C)[C@H](CN(C)C(=O)c2cc(-c3ccccc3)on2)OCc2cn(nn2)CCCC1=O	nt	nt	2.7	nt	-0.6
CCCCNC(=O)c1cc2c(=O)n3cccc(C)c3nc2n(Cc2ccncc2)c1=N	nt	nt	9.6	9.9	nt
Cc1ccc(C(=O)Nc2ccc(CN3CCCCC3)cc2)c(C)c1	34.8*	-3.8	nt	-6.7	0.3
NN1C(=O)/C(=C\c2ccco2)SC1=S	-1.8	70.3*	0.2	-18.9	0.1
C[C@@H]1CN([C@@H](C)CO)C(=O)Cc2cc(NC(=O)C3CC3)ccc2O[C@H]1CN(C)Cc1ccncc1	4.6	0.2	nt	nt	-1.2
